Results: article PMC4212002 (Molecular Pharmaceutics, 2014)
Positions of bridges follow the written chain, without caps; N, C: chain ends. Residues, ends and D or L forms follow the SMILES beside them.

Legend:
[1] = test system: integrin αvβ3 (U87MG cells); conditions: read-out: U87MG IC50; binding to U87MG cells; ref 22 and 23; cited from earlier work
integrin αvβ5 = conditions: cited from earlier work
integrin αiibβ3 = conditions: cited from earlier work
integrin αvβ3 = integrin αvβ3 (Homo sapiens, UniProt P05106+P06756); conditions: cited from earlier work
integrin α5β1 = conditions: cited from earlier work
[2] = Small animal PET imaging quantification; format: in vivo, mouse; conditions: mouse, tumor, iv, 3.7 MBq, total radioactivity
Outline: (§1)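 Female nude mice carried s.c. U87MG shoulder xenografts of 0.5–1 cm, n = 4 per group. About 3.7 MBq (100 μCi) of radiotracer was given via tail vein, with or without ~330 μg c(RGDyK) coinjected. Mice were scanned on a small-animal PET at 0.5, 1 and 2 h p.i. under isoflurane (5% induction, 2% maintenance in 100% O2). Images were reconstructed by OSEM 2D and regional uptake quantified as %ID/g.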

U87MG tumor-bearing mice [3] = assay: Small animal PET imaging quantification; format: in vivo, mouse; conditions: U87MG xenograft mice, within 2 h p.i.
Outline: as §1

Biodistribution study = format: in vivo, mouse; conditions: nude, mouse, iv, total radioactivity
Outline: (§2)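 Female athymic nude mice bore s.c. right-shoulder xenografts (~1 × 10^7 U87MG cells in 100 μL PBS, grown 2–3 weeks to 0.5–1 cm). The radiofluorinated peptide (1.85–3.7 MBq) was given via tail vein; mice were killed 0.5–2.5 h p.i. Tissues were weighed and γ-counted and expressed as %ID/g, n = 4 per group. A blocking group was coinjected with 330 μg c(RGDyK) and examined at 2.5 h.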

U87MG tumor-bearing mice [4] = assay: Biodistribution study; format: in vivo, mouse; conditions: U87MG xenograft nude mice, i.v., 2.5 h p.i., mean ± SD n = 4
Outline: as §2

U87MG cells = assay: U87MG cell uptake assay; format: cell-based, human; conditions: for cell uptake (% of added radioactivity): 37 kBq/well, mean ± SD, triplicate
Outline: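 U87MG cells were grown in high-glucose DMEM with 10% FBS and 1% pen-strep (37 °C, 5% CO2) and trypsinised at 70–80% confluence. Cells (1 × 10^5/well) attached overnight and were PBS-washed, then exposed to 37 kBq radiotracer per well in medium ± 2 μg/well c(RGDyK) at 37 or 4 °C for 15–120 min. Cells were washed, lysed in 1.0 M NaOH and γ-counted as % added activity. Two experiments, triplicate wells.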

[5] = In vitro stability in PBS buffer; format: physicochemical; conditions: 0.01 M PBS pH 7.4, 1 h, room temperature, 3.7–5.55 MBq, radio-HPLC
Outline: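 The radiotracer was reconstituted in PBS and sterile-filtered (0.22 μm) before incubation. After incubation, samples were analysed by radio-HPLC. Percent intact peptide was obtained by quantifying the peaks for intact peptide and for degradation products.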

Sequence of integrin αvβ3 (P06756 31-889): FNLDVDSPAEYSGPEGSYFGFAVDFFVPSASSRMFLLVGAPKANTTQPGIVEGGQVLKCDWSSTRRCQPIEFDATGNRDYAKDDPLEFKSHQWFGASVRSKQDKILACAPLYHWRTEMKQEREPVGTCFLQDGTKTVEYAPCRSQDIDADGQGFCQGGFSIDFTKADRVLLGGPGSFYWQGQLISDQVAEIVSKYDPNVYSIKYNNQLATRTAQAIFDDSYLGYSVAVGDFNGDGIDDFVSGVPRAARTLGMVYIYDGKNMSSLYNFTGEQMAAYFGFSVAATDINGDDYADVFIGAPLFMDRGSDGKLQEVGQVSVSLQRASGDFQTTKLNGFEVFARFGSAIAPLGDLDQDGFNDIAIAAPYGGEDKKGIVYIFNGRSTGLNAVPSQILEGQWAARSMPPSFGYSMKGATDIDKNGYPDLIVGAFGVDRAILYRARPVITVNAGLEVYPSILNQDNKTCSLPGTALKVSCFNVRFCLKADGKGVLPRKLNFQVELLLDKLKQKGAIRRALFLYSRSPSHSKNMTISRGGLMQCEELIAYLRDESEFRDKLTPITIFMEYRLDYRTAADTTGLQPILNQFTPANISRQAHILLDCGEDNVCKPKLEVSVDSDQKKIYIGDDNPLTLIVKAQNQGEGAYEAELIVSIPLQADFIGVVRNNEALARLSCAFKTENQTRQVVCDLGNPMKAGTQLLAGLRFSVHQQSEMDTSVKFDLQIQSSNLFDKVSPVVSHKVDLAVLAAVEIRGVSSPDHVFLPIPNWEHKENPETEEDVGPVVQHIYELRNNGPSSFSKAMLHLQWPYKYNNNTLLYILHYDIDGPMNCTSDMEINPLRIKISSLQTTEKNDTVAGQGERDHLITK
Sequence of integrin αvβ3 (P06756 891-992): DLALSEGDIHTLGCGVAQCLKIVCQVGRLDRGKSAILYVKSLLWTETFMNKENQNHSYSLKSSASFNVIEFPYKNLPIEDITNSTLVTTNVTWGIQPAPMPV
Sequence of integrin αvβ3 (P05106 27-718): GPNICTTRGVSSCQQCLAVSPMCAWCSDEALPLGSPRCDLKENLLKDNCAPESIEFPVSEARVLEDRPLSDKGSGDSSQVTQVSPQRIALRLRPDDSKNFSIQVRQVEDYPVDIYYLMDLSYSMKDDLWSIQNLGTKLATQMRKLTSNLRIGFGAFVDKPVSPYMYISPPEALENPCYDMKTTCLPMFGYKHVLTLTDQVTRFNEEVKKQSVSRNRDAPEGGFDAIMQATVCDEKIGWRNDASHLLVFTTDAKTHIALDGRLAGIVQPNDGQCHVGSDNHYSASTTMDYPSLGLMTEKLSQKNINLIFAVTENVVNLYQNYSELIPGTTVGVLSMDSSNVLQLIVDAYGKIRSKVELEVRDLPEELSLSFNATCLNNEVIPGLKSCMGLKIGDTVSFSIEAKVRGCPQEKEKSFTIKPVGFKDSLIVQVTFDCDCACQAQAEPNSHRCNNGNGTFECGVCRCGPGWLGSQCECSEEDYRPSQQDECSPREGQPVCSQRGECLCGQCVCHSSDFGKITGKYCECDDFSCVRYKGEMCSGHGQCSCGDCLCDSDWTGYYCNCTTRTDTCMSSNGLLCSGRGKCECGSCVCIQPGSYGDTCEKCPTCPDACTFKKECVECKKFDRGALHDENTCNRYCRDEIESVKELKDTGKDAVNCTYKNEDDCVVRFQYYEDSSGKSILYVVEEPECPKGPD

In the case of `CSCC[C@@H]1NC(=O)[C@H](CC(=O)O)NC(=O)CNC(=O)[C@H](CCCNC(=N)N)NC(=O)[C@H](C)NC(=O)[C@H](CCC(=O)O)NC(=O)[C@H](CCCNC(=N)N)NC(=O)[C@@H]2CSSC[C@@H]3NC(=O)[C@H](CO)NC(=O)[C@H]([C@@H](C)O)NC(=O)[C@@H]4CCCN4C(=O)[C@H](C)NC(=O)[C@H](Cc4c[nH]c5ccccc45)NC(=O)[C@H](CC(=O)O)NC(=O)CNC(=O)[C@H](CCCNC(=N)N)NC(=O)CNC(=O)[C@H](CCC(N)=O)NC(=O)[C@@H]4CCCN4C(=O)[C@@H](NC(=O)CN)CSSC[C@H](NC(=O)CNC(=O)[C@H](C)NC(=O)[C@H](CC(C)C)NC(=O)[C@H](CSSC[C@@H](C(=O)NCC(N)=O)NC(=O)[C@H]([C@@H](C)O)NC(=O)[C@H](CCCNC(=N)N)NC(=O)[C@@H]4CCCN4C1=O)NC(=O)[C@H](CC(=O)O)NC(=O)[C@H](CO)NC(=O)[C@H](CC(=O)O)NC(=O)[C@H](CCC(N)=O)NC(=O)[C@H](CO)NC3=O)C(=O)N[C@@H](C(C)C)C(=O)N2` [3-4A] (H-GCPQGRGDWAPTSCSQDSDCLAGCVCREARGDMPRTCG-NH2; disulfide 2-24, 14-26, 20-37; C-terminus assumed), the IC50 [1] is given as 5 ± 2 nM, the “binding affinity to integrin αvβ5” value (integrin αvβ5) is given as “high binding affinity” and the “binding affinity for integrin αiibβ3” value (integrin αiibβ3) is given as “lower affinity”. For the same compound, the “binding affinity to integrin αvβ3” value (integrin αvβ3) was “high binding affinity” and the “binding affinity for integrin α5β1” value (integrin α5β1) was “lower affinity”.
In the case of `CSCC[C@@H]1NC(=O)[C@H](CC(=O)O)NC(=O)CNC(=O)[C@H](CCCNC(=N)N)NC(=O)[C@H](C)NC(=O)[C@H](CCC(=O)O)NC(=O)[C@H](CCCNC(=N)N)NC(=O)[C@@H]2CSSC[C@@H]3NC(=O)[C@H](CO)NC(=O)[C@H]([C@@H](C)O)NC(=O)[C@@H]4CCCN4C(=O)[C@H](C)NC(=O)[C@H](Cc4c[nH]c5ccccc45)NC(=O)[C@H](CC(=O)O)NC(=O)CNC(=O)[C@H](CCCNC(=N)N)NC(=O)CNC(=O)[C@H](CCC(N)=O)NC(=O)[C@@H]4CCCN4C(=O)[C@@H](NC(=O)CNC(=O)C(C)F)CSSC[C@H](NC(=O)CNC(=O)[C@H](C)NC(=O)[C@H](CC(C)C)NC(=O)[C@H](CSSC[C@@H](C(=O)NCC(N)=O)NC(=O)[C@H]([C@@H](C)O)NC(=O)[C@H](CCCNC(=N)N)NC(=O)[C@@H]4CCCN4C1=O)NC(=O)[C@H](CC(=O)O)NC(=O)[C@H](CO)NC(=O)[C@H](CC(=O)O)NC(=O)[C@H](CCC(N)=O)NC(=O)[C@H](CO)NC3=O)C(=O)N[C@@H](C(C)C)C(=O)N2` (stereo partly shown) [^18F-FP–3-4A], the tissue uptake at 0.5 h [2] is reported as 3.87 ± 0.66 %ID/g, the “in vivo defluorination (bone uptake on PET)” value (U87MG tumor-bearing mice [3]) is reported as “no observable defluorination” and the tissue to tissue ratio at 0.5 h (Biodistribution study; tumor and blood) is reported as 5.94 ± 0.94. It also gave a tissue to tissue ratio at 1 h (Biodistribution study; tumor and blood) of 4.39 ± 0.82, a tissue to tissue ratio at 2.5 h (Biodistribution study; tumor and blood) of 3.12 ± 0.55 and a tissue to tissue ratio at 0.5 h (Biodistribution study; tumor and kidney) of 0.57 ± 0.19. It also gave a tissue to tissue ratio at 1 h (Biodistribution study; tumor and kidney) of 0.6 ± 0.12, a tissue to tissue ratio at 2.5 h (Biodistribution study; tumor and kidney) of 0.72 ± 0.15 and a tissue to tissue ratio at 0.5 h (Biodistribution study; tumor and liver) of 5.55 ± 0.63. It also gave a tissue to tissue ratio at 1 h (Biodistribution study; tumor and liver) of 5.69 ± 0.88, a tissue to tissue ratio at 2.5 h (Biodistribution study; tumor and liver) of 3.15 ± 0.74 and a tissue to tissue ratio at 0.5 h (Biodistribution study; tumor and lung) of 2.22 ± 0.45. It also gave a tissue to tissue ratio at 1 h (Biodistribution study; tumor and lung) of 1.44 ± 0.31, a tissue to tissue ratio at 2.5 h (Biodistribution study; tumor and lung) of 1.64 ± 0.01 and a tissue to tissue ratio at 0.5 h (Biodistribution study; tumor and muscle) of 10.8 ± 1.52. For the same compound, the tissue to tissue ratio at 1 h (Biodistribution study; tumor and muscle) was 10.1 ± 1.22, the tissue to tissue ratio at 2.5 h (Biodistribution study; tumor and muscle) was 3.47 ± 0.07 and the tissue to tissue ratio at 0.5 h (Biodistribution study; tumor and pancreas) was 12 ± 1.94. For the same compound, the tissue to tissue ratio at 1 h (Biodistribution study; tumor and pancreas) was 6.06 ± 0.54, the tissue to tissue ratio at 2.5 h (Biodistribution study; tumor and pancreas) was 3.96 ± 1.24 and the tissue to tissue ratio at 0.5 h (Biodistribution study; tumor and spleen) was 4.28 ± 0.4. For the same compound, the tissue to tissue ratio at 1 h (Biodistribution study; tumor and spleen) was 2.63 ± 0.32, the tissue to tissue ratio at 2.5 h (Biodistribution study; tumor and spleen) was 1.83 ± 0.16 and the liver uptake (U87MG tumor-bearing mice [4]) was 0.29 % ID/g. For the same compound, the “accumulation in cells at 37 °C compared to 4 °C” value (U87MG cells) was 2–3 fold, the “inhibition of cell uptake by excess c(RGDyK)” value (U87MG cells; 4 °C, 1 h, 2 μg/well c(RGDyK)) was 31.82% and the “cell uptake (% of added radioactivity)” value (U87MG cells; 4 °C, 15 min) was 0.32 ± 0.02%. The “cell uptake (% of added radioactivity)” value (U87MG cells; 4 °C, 30 min) was 0.41 ± 0.11%, the “cell uptake (% of added radioactivity)” value (U87MG cells; 4 °C, 60 min) was 0.44 ± 0.05% and the “cell uptake (% of added radioactivity)” value (U87MG cells; 4 °C, 120 min) was 0.51 ± 0.04%. For the same compound, the “cell uptake (% of added radioactivity)” value (U87MG cells; 37 °C, 15 min) was 0.71 ± 0.07%, the “cell uptake (% of added radioactivity)” value (U87MG cells; 37 °C, 30 min) was 0.90 ± 0.04% and the “cell uptake (% of added radioactivity)” value (U87MG cells; 37 °C, 60 min) was 1.44 ± 0.04%. The “cell uptake (% of added radioactivity)” value (U87MG cells; 37 °C, 120 min) was 1.50 ± 0.07% and the “intact probe after incubation in PBS” value [5] was “completely intact”.
